# According to ChEMBL document CHEMBL4400512, “Searching for new agents active against Candida albicans biofilm: A series of indole derivatives, design, synthesis and biological evaluation” (Eur J Med Chem, 2019):
# Legend:
# Candida albicans [1] = experiment: Antifungal activity against planktonic form of Candida albicans ATCC 10231 by broth microdilution method; format: organism-based; settings: in vitro
# Method in brief: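 CLSI M27-A3 broth microdilution. Cells grown on Sabouraud dextrose agar at 35°C for 24 h; final inoculum 1×10^3–5×10^3 cells/mL. Compounds from DMSO stocks, final DMSO below 1%, final range 256–0.25 µg/mL. Controls were DMSO 1% and fluconazole reference. MIC50 is the lowest concentration giving ≥50% growth inhibition. Three independent experiments in duplicate; median reported.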
# Candida albicans [2] = experiment: Antibiofilm activity against Candida albicans ATCC 10231 assessed as inhibition of mature biofilm formation by XTT reduction assay; format: functional
# Method in brief: (§1)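 Biofilm assay after Pierce et al., with compound applied either during biofilm formation or to 24 h pre-formed (mature) biofilm. Read-out is metabolic activity of cells in the biofilm by XTT reduction. BMIC50 is the lowest concentration giving a 50% drop relative to untreated growth control. Tested in triplicate, at least two experiments on separate dates; median reported.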
# Candida albicans [3] = experiment: Antibiofilm activity against Candida albicans ATCC 10231 assessed as inhibition of biofilm formation by XTT reduction assay; format: functional; method in brief: as §1
# Candida albicans [4] = experiment: Antifungal activity against planktonic form of Candida albicans PMC 1042 by broth microdilution method; format: organism-based; settings: in vitro
# Method in brief: (§2)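 Broth microdilution per CLSI M27-A3 and M27-S4. Strains were grown on Sabouraud dextrose agar at 35°C for 24 h. Final inoculum 1×10^3–5×10^3 cells/mL. Compounds were dissolved in DMSO (final <1%); 1% DMSO served as control. Final range 256–0.25 µg/mL. MIC50 is the lowest concentration giving ≥50% growth inhibition. Three independent experiments in duplicate, median; fluconazole as reference.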
# Candida albicans [5] = experiment: Antifungal activity against planktonic form of Candida albicans PMC 1082 by broth microdilution method; format: organism-based; settings: in vitro; method in brief: as §2
# Candida albicans [6] = experiment: Antifungal activity against planktonic form of Candida albicans ATCC 10261 by broth microdilution method; format: organism-based; settings: in vitro; method in brief: as §2
# Candida albicans [7] = experiment: Antibiofilm activity against Candida albicans PMC 1042 assessed as inhibition of mature biofilm formation by XTT reduction assay; format: functional
# Method in brief: (§3)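 Biofilm method of Pierce et al. Biofilms were treated either during formation or once mature (24 h preformed). Metabolic activity of the cells within the biofilm was read by XTT reduction. BMIC50 is the lowest concentration giving a 50% drop in metabolic activity versus the untreated growth control. At least two experiments on separate dates, triplicate, reported as median.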
# [8] = Toxicity in Galleria mellonella larvae assessed as larval survival at 50 ug/ml after 72 hrs relative to control
# Method in brief: (§4)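 Ten healthy larvae per group, stored at 15°C in the dark. Each got a 20 µL injection into the haemocoel via the last left proleg, with compound freshly made in sterile water containing <1% v/v DMSO. Larvae were incubated at 30°C and survival scored every 24 h; death was no movement on stimulation plus cuticle discolouration. Controls were untreated, pierced-only and vehicle. Mean % survival of two independent experiments.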
# Candida albicans [9] = experiment: Antibiofilm activity against Candida albicans PMC 1082 assessed as inhibition of mature biofilm formation by XTT reduction assay; format: functional; method in brief: as §3
# [10] = Toxicity in Galleria mellonella larvae assessed as larval survival at 500 ug/ml after 48 hrs relative to control; method in brief: as §4
# Candida albicans [11] = experiment: Antibiofilm activity against Candida albicans PMC 1042 assessed as inhibition of biofilm formation by XTT reduction assay; format: functional; method in brief: as §3
# [12] = Toxicity in Galleria mellonella larvae assessed as larval survival at 100 ug/ml after 24 hrs relative to control; method in brief: as §4
# [13] = Toxicity in Galleria mellonella larvae assessed as larval survival at 5 ug/ml after 24 hrs relative to control; method in brief: as §4
# [14] = Toxicity in Galleria mellonella larvae assessed as larval survival at 500 ug/ml after 72 hrs relative to control; method in brief: as §4
# [15] = Toxicity in Galleria mellonella larvae assessed as larval survival at 5 ug/ml after 48 hrs relative to control; method in brief: as §4
# [16] = Toxicity in Galleria mellonella larvae assessed as larval survival at 100 ug/ml after 48 hrs relative to control; method in brief: as §4
# [17] = Toxicity in Galleria mellonella larvae assessed as larval survival at 500 ug/ml after 24 hrs relative to control; method in brief: as §4
# [18] = Toxicity in Galleria mellonella larvae assessed as larval survival at 5 ug/ml after 72 hrs relative to control; method in brief: as §4
# [19] = Toxicity in Galleria mellonella larvae assessed as larval survival at 10 ug/ml after 24 hrs relative to control; method in brief: as §4
# [20] = Toxicity in Galleria mellonella larvae assessed as larval survival at 50 ug/ml after 24 hrs relative to control; method in brief: as §4
# Candida albicans [21] = experiment: Antibiofilm activity against Candida albicans ATCC 10261 assessed as inhibition of mature biofilm formation by XTT reduction assay; format: functional; method in brief: as §3
# Candida albicans [22] = experiment: Antibiofilm activity against Candida albicans PMC 1082 assessed as inhibition of biofilm formation by XTT reduction assay; format: functional; method in brief: as §3
# [23] = Toxicity in Galleria mellonella larvae assessed as larval survival at 10 ug/ml after 48 hrs relative to control; method in brief: as §4
# Candida albicans [24] = experiment: Antibiofilm activity against Candida albicans ATCC 10261 assessed as inhibition of biofilm formation by XTT reduction assay; format: functional; method in brief: as §3
# [25] = Toxicity in Galleria mellonella larvae assessed as larval survival at 10 ug/ml after 72 hrs relative to control; method in brief: as §4
# [26] = Toxicity in Galleria mellonella larvae assessed as larval survival at 50 ug/ml after 48 hrs relative to control; method in brief: as §4
# [27] = Toxicity in Galleria mellonella larvae assessed as larval survival at 100 ug/ml after 72 hrs relative to control; method in brief: as §4
structure (smiles),measurement,setting,value
Brc1ccccc1CNCCc1c[nH]c2ccccc12,MIC50,Candida albicans [1],128 µg/mL
same,MBIC50,Candida albicans [2],16 µg/mL
same,MBIC50,Candida albicans [3],16 µg/mL
O=[N+]([O-])c1ccc(/C=C/CNCCc2c[nH]c3ccccc23)cc1,MIC50,Candida albicans [1],> 128 µg/mL
same,MBIC50,Candida albicans [2],>128 µg/mL
same,MBIC50,Candida albicans [3],8 µg/mL
c1ccc(CNCCc2c[nH]c3ccccc23)cc1,MIC50,Candida albicans [1],> 128 µg/mL
same,MBIC50,Candida albicans [2],32 µg/mL
same,MBIC50,Candida albicans [3],32 µg/mL
c1ccc(Oc2ccc(CNCCc3c[nH]c4ccccc34)cc2)cc1,MIC50,Candida albicans [4],64 µg/mL
same,MIC50,Candida albicans [5],16 µg/mL
same,MIC50,Candida albicans [6],16 µg/mL
same,MIC50,Candida albicans [1],4 µg/mL
same,MBIC50,Candida albicans [7],2 µg/mL
same,survival at 72 h,[8],100%
same,MBIC50,Candida albicans [9],2 µg/mL
same,survival at 48 h,[10],70%
same,MBIC50,Candida albicans [11],8 µg/mL
same,survival at 24 h,[12],100%
same,survival at 24 h,[13],100%
same,survival at 72 h,[14],70%
same,survival at 48 h,[15],100%
same,survival at 48 h,[16],100%
same,MBIC50,Candida albicans [2],2 µg/mL
same,survival at 24 h,[17],90%
same,MBIC50,Candida albicans [3],2 µg/mL
same,survival at 72 h,[18],100%
same,survival at 24 h,[19],100%
same,survival at 24 h,[20],100%
same,MBIC50,Candida albicans [21],8 µg/mL
same,MBIC50,Candida albicans [22],8 µg/mL
same,survival at 48 h,[23],100%
same,MBIC50,Candida albicans [24],8 µg/mL
same,survival at 72 h,[25],100%
same,survival at 48 h,[26],100%
same,survival at 72 h,[27],100%
O=[N+]([O-])c1ccc(N2CCN(Cc3c[nH]c4ccccc34)CC2)cc1,MIC50,Candida albicans [4],> 256 µg/mL
same,MIC50,Candida albicans [5],> 256 µg/mL
same,MIC50,Candida albicans [6],> 256 µg/mL
same,MIC50,Candida albicans [1],> 128 µg/mL
same,MBIC50,Candida albicans [7],2 µg/mL
same,survival at 72 h,[8],100%
same,MBIC50,Candida albicans [9],2 µg/mL
same,survival at 48 h,[10],100%
same,MBIC50,Candida albicans [11],32 µg/mL
same,survival at 24 h,[12],100%
same,survival at 24 h,[13],100%
same,survival at 72 h,[14],100%
same,survival at 48 h,[15],100%
same,survival at 48 h,[16],100%
same,MBIC50,Candida albicans [2],4 µg/mL
same,survival at 24 h,[17],100%
same,MBIC50,Candida albicans [3],>128 µg/mL
same,survival at 72 h,[18],100%
same,survival at 24 h,[19],100%
same,survival at 24 h,[20],100%
same,MBIC50,Candida albicans [21],8 µg/mL
same,MBIC50,Candida albicans [22],32 µg/mL
same,survival at 48 h,[23],100%
same,MBIC50,Candida albicans [24],32 µg/mL
same,survival at 72 h,[25],100%
same,survival at 48 h,[26],100%
same,survival at 72 h,[27],100%
OC(Cn1cncn1)(Cn1cncn1)c1ccc(F)cc1F [FLUCONAZOLE],MIC50,Candida albicans [4],8 µg/mL
same,MIC50,Candida albicans [5],0.125 µg/mL
same,MIC50,Candida albicans [6],2 µg/mL
same,MIC50,Candida albicans [1],0.5 µg/mL
same,MBIC50,Candida albicans [7],>64 µg/mL
same,MBIC50,Candida albicans [9],>64 µg/mL
same,MBIC50,Candida albicans [11],>64 µg/mL
same,MBIC50,Candida albicans [2],>128 µg/mL
same,MBIC50,Candida albicans [3],128 µg/mL
same,MBIC50,Candida albicans [21],>64 µg/mL
same,MBIC50,Candida albicans [22],>64 µg/mL
same,MBIC50,Candida albicans [24],>64 µg/mL
COc1ccc(CNCCc2c[nH]c3ccccc23)cc1[N+](=O)[O-],MIC50,Candida albicans [1],> 128 µg/mL
same,MBIC50,Candida albicans [2],32 µg/mL
same,MBIC50,Candida albicans [3],128 µg/mL
CN(C)c1ccc(CNCCc2c[nH]c3ccccc23)cc1,MIC50,Candida albicans [1],> 128 µg/mL
same,MBIC50,Candida albicans [2],16 µg/mL
same,MBIC50,Candida albicans [3],32 µg/mL
O=[N+]([O-])c1ccc(CNCCc2c[nH]c3ccccc23)cc1,MIC50,Candida albicans [1],> 128 µg/mL
same,MBIC50,Candida albicans [2],32 µg/mL
same,MBIC50,Candida albicans [3],32 µg/mL
O=[N+]([O-])c1ccc(CNCCc2c[nH]c3ccccc23)o1,MIC50,Candida albicans [1],> 128 µg/mL
same,MBIC50,Candida albicans [2],16 µg/mL
same,MBIC50,Candida albicans [3],16 µg/mL
Clc1ccc(CNCCc2c[nH]c3ccccc23)cc1,MIC50,Candida albicans [1],32 µg/mL
same,MBIC50,Candida albicans [2],32 µg/mL
same,MBIC50,Candida albicans [3],16 µg/mL
Brc1cccc(CNCCc2c[nH]c3ccccc23)c1,MIC50,Candida albicans [1],64 µg/mL
same,MBIC50,Candida albicans [2],32 µg/mL
same,MBIC50,Candida albicans [3],4 µg/mL
C(=C\c1ccccc1)/CNCCc1c[nH]c2ccccc12,MIC50,Candida albicans [1],64 µg/mL
same,MBIC50,Candida albicans [2],64 µg/mL
same,MBIC50,Candida albicans [3],8 µg/mL
O=C(NCCc1c[nH]c2ccccc12)c1cccnc1 [NICOTREDOLE],MIC50,Candida albicans [1],> 128 µg/mL
same,MBIC50,Candida albicans [2],64 µg/mL
same,MBIC50,Candida albicans [3],>128 µg/mL
O=C(NCCc1c[nH]c2ccccc12)c1ccc([N+](=O)[O-])o1,MIC50,Candida albicans [1],> 128 µg/mL
same,MBIC50,Candida albicans [2],16 µg/mL
same,MBIC50,Candida albicans [3],128 µg/mL
O=[N+]([O-])c1cccc(Cl)c1CNCCc1c[nH]c2ccccc12,MIC50,Candida albicans [1],> 128 µg/mL
same,MBIC50,Candida albicans [2],8 µg/mL
same,MBIC50,Candida albicans [3],16 µg/mL
NCCc1c[nH]c2ccccc12 [TRYPTAMINE],MIC50,Candida albicans [1],> 128 µg/mL
same,MBIC50,Candida albicans [2],>128 µg/mL
same,MBIC50,Candida albicans [3],128 µg/mL
O=C(NCCc1c[nH]c2ccccc12)c1ccccc1,MIC50,Candida albicans [1],> 128 µg/mL
same,MBIC50,Candida albicans [2],32 µg/mL
same,MBIC50,Candida albicans [3],32 µg/mL
O=C(NCCc1c[nH]c2ccccc12)c1ccccn1,MIC50,Candida albicans [1],> 128 µg/mL
same,MBIC50,Candida albicans [2],32 µg/mL
same,MBIC50,Candida albicans [3],32 µg/mL
O=[N+]([O-])c1ccccc1CNCCc1c[nH]c2ccccc12,MIC50,Candida albicans [1],> 128 µg/mL
same,survival at 72 h,[8],90%
same,survival at 48 h,[10],100%
same,survival at 24 h,[12],90%
same,survival at 24 h,[13],100%
same,survival at 72 h,[14],100%
same,survival at 48 h,[15],100%
same,survival at 48 h,[16],90%
same,MBIC50,Candida albicans [2],8 µg/mL
same,survival at 24 h,[17],100%
same,MBIC50,Candida albicans [3],64 µg/mL
same,survival at 72 h,[18],100%
same,survival at 24 h,[19],100%
same,survival at 24 h,[20],90%
same,survival at 48 h,[23],100%
same,survival at 72 h,[25],100%
same,survival at 48 h,[26],90%
same,survival at 72 h,[27],90%
